{"source": "ChEMBL document CHEMBL1129511", "about": "(J Med Chem, 1996)", "key": {"LoVo": {"tested_on": "LoVo", "test": "Inhibitory concentration was evaluated against colorectal tumar cell line LoVo", "format": "functional, cell-based", "conditions": "Homo sapiens", "how_it_was_run": "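Cells were exposed to compound in microtitre plates for 1 h, washed, then grown a further 3 days at 37 °C. They were fixed with TCA, and adherent cellular protein was measured by SRB staining. IC50 is the concentration giving 50% growth inhibition.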"}, "[1]": {"test": "Half life period was reported", "format": "ADME"}, "Bacteria [2]": {"tested_on": "Bacteria", "test": "Michaelis-Menten constant for bacterial Carboxypeptidase", "how_it_was_run": "(§1)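 CPG2 kinetics adapted from the methotrexate CPG2 method. Prodrug and drug spectra were scanned from 200 to 350 nm, and the wavelength of maximal absorbance difference from glutamate release was chosen. Initial rates of prodrug conversion were measured at 1-100 µM prodrug with 0.05-1 Unit CPG2 to give Km and Vmax. kcat was Vmax divided by the amount of CPG2.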"}, "Bacteria [3]": {"tested_on": "Bacteria", "test": "Catalytic rate constant for bacterial Carboxypeptidase", "how_it_was_run": "as §1"}}}
{"smiles": "CS(=O)(=O)OCCN(CCCl)c1ccc(C(=O)O)cc1", "values": [{"measurement": "IC50", "setting": "LoVo", "value": 80, "unit": "µM"}]}
{"smiles": "O=C(O)CC[C@H](NC(=O)Nc1ccc(N(CCCl)CCCl)cc1)C(=O)O", "values": [{"measurement": "half-life", "setting": "[1]", "value": 16.9, "unit": "min"}, {"measurement": "IC50", "setting": "LoVo", "value": 200, "unit": "µM"}, {"measurement": "Km", "setting": "Bacteria [2]", "value": 3, "unit": "µM"}, {"measurement": "k cat", "setting": "Bacteria [3]", "value": 7.5, "unit": "s⁻¹"}]}
{"smiles": "O=C(O)CC[C@H](NC(=O)Oc1ccc(N(CCCl)CCCl)cc1)C(=O)O", "values": [{"measurement": "half-life", "setting": "[1]", "value": 31, "unit": "min"}, {"measurement": "IC50", "setting": "LoVo", "value": 200, "unit": "µM"}, {"measurement": "Km", "setting": "Bacteria [2]", "value": 1, "unit": "µM"}, {"measurement": "k cat", "setting": "Bacteria [3]", "value": 49, "unit": "s⁻¹"}]}
{"smiles": "O=C(O)CC[C@H](NC(=O)Cc1ccc(N(CCCl)CCCl)cc1)C(=O)O", "values": [{"measurement": "half-life", "setting": "[1]", "value": 33, "unit": "min"}, {"measurement": "IC50", "setting": "LoVo", "value": "> 500", "unit": "µM"}, {"measurement": "Km", "setting": "Bacteria [2]", "value": 16, "unit": "µM"}, {"measurement": "k cat", "setting": "Bacteria [3]", "value": 15, "unit": "s⁻¹"}]}
{"smiles": "O=C(O)CC[C@H](NC(=O)Sc1ccc(N(CCCl)CCCl)cc1)C(=O)O", "values": [{"measurement": "half-life", "setting": "[1]", "value": 32.2, "unit": "min"}, {"measurement": "IC50", "setting": "LoVo", "value": 100, "unit": "µM"}, {"measurement": "Km", "setting": "Bacteria [2]", "value": 50, "unit": "µM"}, {"measurement": "k cat", "setting": "Bacteria [3]", "value": 4, "unit": "s⁻¹"}]}
{"smiles": "CS(=O)(=O)OCCN(CCCl)c1ccc(C(=O)N[C@@H](CCC(=O)O)C(=O)O)cc1", "values": [{"measurement": "half-life", "setting": "[1]", "value": 46, "unit": "min"}, {"measurement": "IC50", "setting": "LoVo", "value": "> 500", "unit": "µM"}, {"measurement": "Km", "setting": "Bacteria [2]", "value": 3.4, "unit": "µM"}, {"measurement": "k cat", "setting": "Bacteria [3]", "value": 583, "unit": "s⁻¹"}]}
{"smiles": "O=C(O)CC[C@H](NC(=O)c1ccc(N(CCCl)CCCl)cc1)C(=O)O", "values": [{"measurement": "half-life", "setting": "[1]", "value": 660, "unit": "min"}, {"measurement": "IC50", "setting": "LoVo", "value": "> 500", "unit": "µM"}, {"measurement": "Km", "setting": "Bacteria [2]", "value": 3.4, "unit": "µM"}, {"measurement": "k cat", "setting": "Bacteria [3]", "value": 700, "unit": "s⁻¹"}]}
